The values that follow come from ChEMBL document CHEMBL1122910, “Syntheses and evaluation as antifolates of MTX analogues derived from 2, omega-diaminoalkanoic acids” (J Med Chem, 1985).

Usually IC50 stands for the concentration that inhibits the measured activity by half. Low readings indicate greater potency, high ones weaker potency. In general, Ki refers to the equilibrium dissociation constant of an inhibitor or competing ligand from its target. The term ILS denotes how much longer treated animals lived than controls.

For test [1], the system named is L1210. As to the kind of experiment: Inhibition of L1210 cell growth in mice. As to conditions: Mus musculus. The format is functional, cell-based.
The target of a further test is T1, Dihydrofolate reductase (Mus musculus, UniProt P00375).
T1 sequence (P00375 whole entry): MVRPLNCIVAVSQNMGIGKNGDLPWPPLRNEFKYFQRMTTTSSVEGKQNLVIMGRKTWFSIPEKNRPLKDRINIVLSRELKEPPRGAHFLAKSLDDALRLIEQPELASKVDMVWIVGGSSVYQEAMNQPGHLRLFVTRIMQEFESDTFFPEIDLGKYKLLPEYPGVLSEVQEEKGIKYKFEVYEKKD
Description: In vitro inhibitory activity against Dihydrofolate reductase in L1210 cell in mice. The format is cell-based.

Another test relates to P388. Description: In vivo antitumor activity as increase in life span in mice with P388 10E6 tumor cell implanted intraperitoneally. The format is functional, Mus musculus.
Test [2] relates to L1210. As to the kind of experiment: Antitumor activity L1210 cell line as cell membrane transport activity. Type of test: functional, cell-based. As to conditions: Mus musculus.
Test [3] concerns L1210. Description: Antitumor activity against L1210 cell line as cell membrane transport activity. The format is functional, Mus musculus.
For test [4], the system named is Mus musculus. Description: Antitumor activity in mice with L1210 Leukemia and […] (MST) in days was reported for 3 mice x 2 experiments at a dose of 144 mg/kg. Type of test: functional. In a few lines: (§1)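 L1210 leukemia-bearing mice dosed on a q2d × 5 schedule. Untreated controls were 5 mice × 12 experiments. Read-outs were MST (days ± SD), % ILS versus control, and body weight at termination (g ± SD).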

The next test concerns CCRF S-180. As to the kind of experiment: In vitro antitumor activity against S180 cell line. Type of test: functional, Mus musculus.
Test [5] has as its system L1210. Description: (§2) In vitro antitumor activity against L1210 cell line. The format is functional, cell-based. The following applies: Mus musculus.
For test [6], the system named is Mus musculus. Description: Antitumor activity in mice with L1210 Leukemia and weight at termination of the therapy was reported for 3 mice x 2 experiments at a dose of 144 mg/kg. Type of test: functional.
The subject of test [7] is Ehrlich. Description: In vitro antitumor activity against Erlich cell line. Type of test: functional, Mus musculus.
A further test has as its system Epithelial cell line. Description: (§3) In vitro antitumor activity against epithelial cell line. Type of test: functional, Mus musculus.
For test [8], the system named is Mus musculus. As to the kind of experiment: Antitumor activity in mice with L1210 Leukemia and percentage increase in life span was reported for 3 mice x 2 experiments at a dose of 144 mg/kg. Type of test: functional. Summed up:
as §1

The test system of test [9] is L1210. Described as §2. The format is functional, Mus musculus.
The subject of test [10] is Mus musculus. Description: Antitumor activity in mice with L1210 Leukemia and […] (MST) in days was reported for 3 mice x 2 experiments at a dose of 432 mg/Kg. The format is functional. Summed up: as §1
Test [11] has as its system Mus musculus. Description: Antitumor activity in mice with L1210 Leukemia and weight at termination of the therapy was reported for 3 mice x 2 experiments at a dose of 432 mg/Kg. Type of test: functional.
Test [12] deals with Mus musculus. As to the kind of experiment: Antitumor activity in mice with L1210 Leukemia and percentage increase in life span was reported for 3 mice x 2 experiments at a dose of 432 mg/Kg. Type of test: functional. In a few lines:
as §1

Test [13] has as its system L1210. Description: In vivo antitumor activity as increase in life span in mice with L1210 10E6 tumor cell implanted intraperitoneally; optimal dose is 768 mg/kg. The format is functional. As to conditions: Mus musculus, L1210, ip, route intraperitoneal.
The test system of test [14] is Mus musculus. Description: Antitumor activity in mice with L1210 Leukemia and percentage increase in life span was reported for 5 mice x 12 experiments at a dose of 15 mg/Kg.
Test [15] relates to L1210. Description: In vivo antitumor activity as increase in life span in mice with L1210 10E6 tumor cell implanted intraperitoneally; optimal dose is 12 mg/kg. As to conditions: Mus musculus, L1210, ip, route intraperitoneal. The format is functional.
Test [16] is filed under the species Mus musculus. Description: Antitumor activity against L1210 cell […]. The format is functional.
The subject of test [17] is Ehrlich. As to the kind of experiment: In vitro antitumor activity against Erlich cell line,. Type of test: functional, Mus musculus.
The test system of a further test is Epithelial cell. The test is described as §3. Type of test: functional, Mus musculus.
Test [18] relates to Mus musculus. As to the kind of experiment: Antitumor activity in mice with L1210 Leukemia and weight at termination of the therapy was reported for 5 mice x 12 experiments at a dose of 15 mg/kg. The format is functional.
A short description of test [19]: In vitro antitumor activity against S180 cells. The format is functional, Mus musculus, CCRF S-180.

In the test on L1210 [1], `CN(Cc1cnc2nc(N)nc(N)c2n1)c1ccc(C(=O)NC(CNC(=O)OC(C)(C)C)C(=O)O)cc1` (stereo not given) came in with an IC50 of 440 nM. This lies in the sub-micromolar range.
The same measure, in the same setting: the value for `CN(Cc1cnc2nc(N)nc(N)c2n1)c1ccc(C(=O)NC(CCCN)C(=O)O)cc1` (stereo not given) was 507 nM; that for `CN(Cc1cnc2nc(N)nc(N)c2n1)c1ccc(C(=O)NC(CCNC(=O)OC(C)(C)C)C(=O)O)cc1` (stereo not given) was 333 nM.
Molecule `CCOC(=O)C(CNC(=O)N(C)N=O)NC(=O)c1ccc(N(C)Cc2cnc3nc(N)nc(N)c3n2)cc1` (stereo not given) returned a Ki on Dihydrofolate reductase of 6350 pM. In the test with P388, this molecule displayed an ILS of 58%. Moreover, the Efflux Ki with L1210 [2] was 0.298 min⁻¹. Further, in the test with L1210 [3], the “Influx Ki” value was found to be 42.4 µM. In the test with L1210 [1], the midpoint of inhibition, the IC50, lay at 3650 nM.
For the molecule `CN(Cc1cnc2nc(N)nc(N)c2n1)c1ccc(C(=O)NC(CCN)C(=O)O)cc1` (stereo not given), in the test with L1210 [1], the IC50 came to 1360 nM.
For `CN(Cc1cnc2nc(N)nc(N)c2n1)c1ccc(C(=O)NC(CCNC(=O)c2ccc(Cl)cc2)C(=O)O)cc1` (stereo not given), the Ki at Dihydrofolate reductase came to 6.42 pM. The molecule further had an Efflux Ki in the test with L1210 [2] of 1.21 min⁻¹. Also, in the test on L1210 [3], the “Influx Ki” value was 4.67 µM. The molecule also registered an IC50 in the test with L1210 [1] of 27.3 nM.
On to `CNC(=O)NCC(NC(=O)c1ccc(N(C)Cc2cnc3nc(N)nc(N)c3n2)cc1)C(=O)O` (stereo not given), for which, in the test on Mus musculus [4], the MST was found to be 7 days. For the same molecule, the “Influx Ki” value is 19.7 µM with CCRF S-180, 13.4 µM in the test on Ehrlich [7], more than 500 µM with Epithelial cell line and 16.7 µM with L1210 [9]. In the test with L1210 [5], this molecule showed an Efflux Ki of 0.27 min⁻¹. The Weight in the test on Mus musculus [6] stood at 20 g. Also, the affinity on Dihydrofolate reductase corresponds to a Ki of 14200 pM. For the same molecule, the ILS at 144 mg/kg with Mus musculus [8] turned out to be 12%. In addition, in the test on L1210 [1], 34.3 nM corresponded to half-maximal inhibition (IC50).
`CN(Cc1cnc2nc(N)nc(N)c2n1)c1ccc(C(=O)NC(CNC(N)=O)C(=O)O)cc1` (stereo not given): the “Influx Ki” value is 11.6 µM with CCRF S-180, 12.5 µM in the test with Ehrlich [7], more than 500 µM in the test on Epithelial cell line and 11.6 µM in the test on L1210 [9]. For the same molecule, the Efflux Ki with L1210 [5] was determined as 0.25 min⁻¹. Moreover, on Dihydrofolate reductase, the inhibitory constant (Ki) came out at 35000 pM. Further, the MST in the test with Mus musculus [10] was 16.3 days. In addition, in the test on Mus musculus [11], the Weight is given as 16 g. Besides, the ILS at 432 mg/kg in the test with Mus musculus [12] was 129%. Further, the IC50 in the test on L1210 [1] was 9.4 nM.
For the molecule `CCOC(=O)C(CNC(=O)N(CCCl)N=O)NC(=O)c1ccc(N(C)Cc2cnc3nc(N)nc(N)c3n2)cc1` (stereo not given), at Dihydrofolate reductase, the inhibitory constant (Ki) worked out at 3240 pM. In the test on P388, the increase in lifespan (ILS) is reported as 113%. Further, in the test with L1210 [2], the Efflux Ki was 0.202 min⁻¹. The “Influx Ki” value with L1210 [3] was 46.9 µM. Further, the IC50 with L1210 [1] stood at 2900 nM.
Consider `CN(Cc1cnc2nc(N)nc(N)c2n1)c1ccc(C(=O)NC(CNC(=O)NC(CCC(=O)O)C(=O)O)C(=O)O)cc1` (stereo not given), for which the Ki at Dihydrofolate reductase was 4.71 pM. Also, in the test with L1210 [2], the Efflux Ki came to 0.234 min⁻¹. For the same molecule, the “Influx Ki” value in the test with L1210 [3] was 16.4 µM. The molecule also came in with an IC50 in the test on L1210 [1] of 200 nM.
For `CN(Cc1cnc2nc(N)nc(N)c2n1)c1ccc(C(=O)NC(CNC(=O)c2ccc(Cl)cc2)C(=O)O)cc1` (stereo not given) the same measures were 4.98 pM, 0.255 min⁻¹, 7.43 µM and 11.9 nM.
`CN(Cc1cnc2nc(N)nc(N)c2n1)c1ccc(C(=O)NC(CN)C(=O)O)cc1` (stereo not given) gave an IC50 with L1210 [1] of 1030 nM.
On to `CN(Cc1cnc2nc(N)nc(N)c2n1)c1ccc(C(=O)NC(CCCNC(=O)c2ccc(Cl)cc2)C(=O)O)cc1` (stereo not given), for which affinity on Dihydrofolate reductase was put at a Ki of 5.31 pM. In addition, the ILS at 768 mg/kg in the test with L1210 [13] was found to be 104%. Moreover, the Efflux Ki with L1210 [2] was 0.437 min⁻¹. In addition, in the test on L1210 [3], the “Influx Ki” value was 4.32 µM. The same molecule registered an IC50 in the test with L1210 [1] of 1.71 nM.
The molecule `CN(Cc1cnc2nc(N)nc(N)c2n1)c1ccc(C(=O)N[C@@H](CCC(=O)O)C(=O)O)cc1` [METHOTREXATE] came in with an ILS at 15 mg/kg in the test on Mus musculus [14] of 152%. Moreover, the ILS at 12 mg/kg in the test on L1210 [15] was determined as 173%. Besides, the “Influx Ki” value is 11.4 µM with CCRF S-180; 10.1 µM in the test with Ehrlich [17]; 4.57 µM in the test on L1210 [3]; 339 µM with Epithelial cell; 3.7 µM in the test with L1210 [9]. Moreover, the IC50 in the test filed under Mus musculus [16] and with L1210 [1] was 3.28 nM in each case. The molecule further had an Efflux Ki in the test on L1210 [2] of 0.203 min⁻¹. Moreover, the Weight with Mus musculus [18] is on record as 19.8 g. For the same molecule, the Effllux in the test on L1210 [9] came to 0.23 min⁻¹.
In turn, `CN(Cc1cnc2nc(N)nc(N)c2n1)c1ccc(C(=O)NC(CCNC(N)=O)C(=O)O)cc1` (stereo not given) showed an Efflux Ki in the test on L1210 [5] of 0.19 min⁻¹. The molecule further had a Ki on Dihydrofolate reductase of 4 pM. In addition, the “Influx Ki” value is 15.9 µM with Ehrlich [7], 24.6 µM in [19], more than 500 µM in the test with Epithelial cell line and 17.3 µM in the test with L1210 [9]. This molecule also returned an MST with Mus musculus [10] of 9.3 days. The Weight in the test on Mus musculus [11] was 21.6 g. In the test on Mus musculus [12], this molecule displayed an ILS at 432 mg/kg of 33%. The molecule also came in with an IC50 with L1210 [1] of 21.8 nM.
Consider `CN(Cc1cnc2nc(N)nc(N)c2n1)c1ccc(C(=O)NC(CCCNC(=O)OC(C)(C)C)C(=O)O)cc1` (stereo not given), for which, in the test on L1210 [1], the IC50 was 97 nM.
